The values that follow come from ChEMBL document CHEMBL4613249, “Serendipitous Discovery of Leucine and Methionine Depletion Agents during the Search for Polyamine Transport Inhibitors” (J Med Chem, 2020).

The source made the active and inactive calls. The calls are words filed in the database; no cut-off is given here.

For data set [1], the target named is Large neutral amino acids transporter small subunit 1 (Homo sapiens) (UniProt Q01650). The data set is described as follows: Inhibition of LAT1-mediated amino acid transport in human L3.6PL cells assessed as reduction in intracellular methionine level by measuring methionine level per mg protein in cell lysate at 5 uM measured after 72 hrs by LCMS analysis (reference value: 167 +/- 67 pmol/mg). The data set is classed as cell-based. The procedure, abridged: (§1)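 L3.6pl cells (50,000 cells/mL, 10 mL, 1 mM aminoguanidine) were seeded in poly-lysine-treated 9 cm dishes and incubated overnight at 37°C. They were then dosed with compound at 2, 5 or 7 μM from PBS stocks (2, 5, 7 mM) and incubated 72 h. Runs were done in triplicate, with amino acid levels per mg protein.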
Large neutral amino acids transporter small subunit 1 (Homo sapiens), sequence (Q01650 whole entry): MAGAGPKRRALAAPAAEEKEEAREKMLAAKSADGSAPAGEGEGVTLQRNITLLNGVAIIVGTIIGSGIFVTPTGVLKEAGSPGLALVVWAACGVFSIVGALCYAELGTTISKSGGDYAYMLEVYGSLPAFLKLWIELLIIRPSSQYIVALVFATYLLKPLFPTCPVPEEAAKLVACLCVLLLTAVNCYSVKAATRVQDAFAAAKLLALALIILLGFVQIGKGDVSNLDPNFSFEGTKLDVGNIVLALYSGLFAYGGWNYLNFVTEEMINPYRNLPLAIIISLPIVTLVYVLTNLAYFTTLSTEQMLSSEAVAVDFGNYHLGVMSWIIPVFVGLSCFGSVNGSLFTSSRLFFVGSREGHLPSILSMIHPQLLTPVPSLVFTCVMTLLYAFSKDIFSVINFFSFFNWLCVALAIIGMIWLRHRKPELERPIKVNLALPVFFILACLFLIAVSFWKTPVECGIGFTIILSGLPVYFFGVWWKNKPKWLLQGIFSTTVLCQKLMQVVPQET

The target is the same in data set [2]. Put plainly: Inhibition of LAT1-mediated [3H]-leucine uptake in human L3.6PL cells at 2 to 7 uM preincubated for 24 hrs at 37 degree C followed by HBBS addition and compound washout and measured after 15 mins by scintillation counter method. The data set is classed as cell-based. The procedure, abridged:
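L3.6pl cells were preincubated with compound for 24 h at 37°C, then washed and placed in HBSS. ³H-leucine uptake was measured over 15 min at 37°C. Unbound label was removed with three cold buffer washes, and counts were normalized to μg protein.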

Data set [3] has as its system L3.6pl. Put plainly: Effect on polyamine level in human L3.6PL cells assessed as decrease in intracellular spermine level at 1 uM measured after 72 hrs in presence of amine oxidase suppressor aminoguanidine and Ant-44 by LCMS analysis. The data set is classed as functional, cell-based. The essentials:
(§2)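 L3.6pl cells dosed with Ant-44 fixed at 2 μM plus increasing compound for 72 h at 37°C. Intracellular polyamines and Ant-44 given as nmol/mg protein, in duplicate, with a parallel untreated control.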

Data set [4] concerns the target Large neutral amino acids transporter small subunit 1 (Homo sapiens) (UniProt Q01650). The data set is described as follows: Inhibition of LAT1-mediated amino acid transport in human L3.6PL cells assessed as reduction in intracellular leucine level by measuring leucine level per mg protein in cell lysate at 7 uM measured after 72 hrs by LCMS analysis (reference value: 232 +/- 10 pmol/mg). It is filed as cell-based. The procedure, abridged: as §1

The target is the same in data set [5]. Put plainly: Inhibition of LAT1-mediated [3H]-leucine uptake in human L3.6PL cells measured after 2 mins by scintillation counting analysis. The data set is classed as cell-based.
In data set [6] the test system is L3.6pl. The data set is described as follows: Effect on polyamine level in human L3.6PL cells assessed as decrease in intracellular putrescine level at 1 uM measured after 72 hrs in presence of amine oxidase suppressor aminoguanidine and Ant-44 by LCMS analysis. The data set is classed as functional, cell-based. The procedure, abridged:
as §2

Data set [7] concerns L3.6pl. The data set is described as follows: Effect on polyamine level in human L3.6PL cells assessed as decrease in intracellular spermine level at 7 uM measured after 72 hrs in presence of amine oxidase suppressor aminoguanidine by LCMS analysis relative to control. Also on record: scale not given: the % may be the effect or the level left. The data set is classed as functional. The essentials: (§3)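 L3.6pl cells, 50,000 cells/mL in 10 mL per Petri dish with 1 mM aminoguanidine, plated overnight. Dosed with compound at 2, 5 or 7 μM from PBS stocks, then 72 h at 37°C. Intracellular polyamines measured by N-dansylation and HPLC, in duplicate, as nmol/mg protein against a parallel untreated control.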

Data set [8] has as its system L3.6pl. The data set is described as follows: Effect on polyamine level in human L3.6PL cells assessed as glutamic acid level per mg protein in supernatant at 2 uM measured after 72 hrs in presence of amine oxidase suppressor aminoguanidine by LCMS analysis (reference value: 23412 +/- 3983 pmol/mg).
For data set [9], the system named is L3.6pl. The data set is described as follows: Cytotoxicity against human L3.6PL cells assessed as reduction in cell viability at 1 uM measured after 72 hrs by MTS assay. It is filed as cell-based. The essentials: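 L3.6pl cells given compound at increasing concentrations, alone or with Ant-44 fixed at 2 μM, for 72 h at 37°C. % cell growth by MTS against an untreated control run in parallel, in triplicate.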
On the technique in general: Tetrazolium assays rely on reduction of a dye to a coloured formazan, in cell work by metabolically active cells.

Data set [10] addresses Large neutral amino acids transporter small subunit 1 (Homo sapiens) (UniProt Q01650). The data set is described as follows: Inhibition of LAT1-mediated amino acid transport in human L3.6PL cells assessed as reduction in intracellular leucine level by measuring leucine level per mg protein in cell lysate at 5 uM measured after 72 hrs by LCMS analysis (reference value: 232 +/- 10 pmol/mg). The data set is classed as cell-based. The procedure, abridged:
as §1

The subject of data set [11] is L3.6pl. Put plainly: Effect on polyamine level in human L3.6PL cells assessed as arginine level per mg protein in supernatant at 5 uM measured after 72 hrs in presence of amine oxidase suppressor aminoguanidine by LCMS analysis (reference value: 22121 +/- 10585 pmol/mg). It is filed as functional.
The subject of data set [12] is L3.6pl. Put plainly: Effect on polyamine level in human L3.6PL cells assessed as methionine level human L3.6PL cells assessed per mg protein in supernatant at 5 uM pretreated with aminoguanidine for 24 hrs followed by compound treatment after 72 hrs by LCMS analysis (reference value: 22834 +/- 1984 pmol/mg). The data set is classed as functional.
For data set [13], the system named is L3.6pl. Put plainly: Effect on polyamine level in human L3.6PL cells assessed as phenylalanine level per mg protein in supernatant at 5 uM measured after 72 hrs in presence of amine oxidase suppressor aminoguanidine by LCMS analysis (reference value: 14299 +/- 7194 pmol/mg). The data set is classed as functional.
In data set [14] the target is Large neutral amino acids transporter small subunit 1 (Homo sapiens) (UniProt Q01650). Put plainly: Induction of LAT1-mediated polyamine efflux in aminoguanidine pretreated human L3.6PL cells assessed as reduction in cell viability at 5 uM measured after 72 hrs in presence of spermine by MTS assay. The data set is classed as cell-based. The essentials: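 L3.6pl cells pre-incubated 24 h with 250 μM aminoguanidine. Then given increasing compound plus putrescine, spermidine or spermine, each fixed at 1 or 5 μM, for 72 h at 37°C. Growth by MTS relative to untreated control.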

In data set [15] the test system is L3.6pl. The data set is described as follows: Effect on polyamine level in human L3.6PL cells assessed as leucine level per mg protein in supernatant at 2 uM measured after 72 hrs in presence of amine oxidase suppressor aminoguanidine by LCMS analysis (reference value: 18009 +/- 9061 pmol/mg). The data set is classed as functional.
The test system of the next data set is CHO-MG. The data set is described as follows: Induction of polyamine efflux in aminoguanidine pretreated CHO-MG cells assessed as reduction in cell viability measured after 72 hrs in presence of putrescine by MTS assay. The data set is classed as ADME, cell-based, Cricetulus griseus. As to conditions: chinese hamster.
Data set [16] concerns L3.6pl. Put plainly: Effect on polyamine level in human L3.6PL cells assessed as spermidine level per mg protein in supernatant at 5 uM measured after 72 hrs in presence of amine oxidase suppressor aminoguanidine by LCMS analysis (reference value: 339 pmol/mg). The data set is classed as functional.
The test system of data set [17] is L3.6pl. The data set is described as follows: Cytotoxicity against human L3.6PL cells assessed as reduction in cell viability measured after 72 hrs by MTS assay. It is filed as cell-based. The procedure, abridged:
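L3.6pl cells, 500 cells/well in RPMI 1640 with 10% FBS and 250 μM aminoguanidine, plated overnight. Compound in PBS added, then 72 h at 37°C. MTS absorbance at 490 nm. IC50 is the dose giving 50% relative growth versus untreated control. Run twice in triplicate.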

Data set [18] deals with L3.6pl. Put plainly: Effect on polyamine level in human L3.6PL cells assessed as acetyl spermidine level per mg protein in supernatant at 5 uM measured after 72 hrs in presence of amine oxidase suppressor aminoguanidine by LCMS analysis (reference value: 1936 +/- 1365 pmol/mg). The data set is classed as functional.
For data set [19], the system named is L3.6pl. Put plainly: Effect on polyamine level in human L3.6PL cells assessed as decrease in intracellular spermine level at 2 to 7 uM measured after 72 hrs in presence of amine oxidase suppressor aminoguanidine by LCMS analysis. As to conditions: in the assay text read “by N-dansylation and HPLC analysis” for “by LCMS analysis”. It is filed as functional, cell-based. The essentials: as §3

Data set [20] has as its system L3.6pl. The data set is described as follows: Effect on polyamine level in human L3.6PL cells assessed as spermine level per mg protein in supernatant at 2 uM measured after 72 hrs in presence of amine oxidase suppressor aminoguanidine by LCMS analysis (reference value: 6152 +/- 5596 pmol/mg). It is filed as functional.

In general, IC50 refers to the concentration needed to halve the response being measured. For the molecule `CC(C)CCN1CCN([C@@H](CNCc2ccccc2)CC2CCCCC2)C[C@@H]1CC(C)C`, the Activity in [1] is 41 pmol/mg; in data set [4], 77 pmol/mg; in the data set with L3.6pl [7] it was 30%; in the data set on L3.6pl [8] it was 20231 pmol/mg; in the data set on L3.6pl [9], “Non-Toxic”; in [10] it was 94 pmol/mg. Also, the Activity in the data set on L3.6pl [11] is 43243 pmol/mg; in the data set on L3.6pl [12], 64036 pmol/mg; in the data set on L3.6pl [13], 160462 pmol/mg; with L3.6pl [15], 15055 pmol/mg; in the data set on CHO-MG it was “Active”; in the data set on L3.6pl [16], 167 pmol/mg. Also, the Activity is 1706 pmol/mg in the data set with L3.6pl [18] and 2532 pmol/mg with L3.6pl [20]. Also, the inhibition entry in data set [2] and in data set [5] was “inactive” throughout. Besides, the outcome (in the data set with L3.6pl [3]; in the data set on L3.6pl [6]; in data set [14]; in the data set on L3.6pl [19]) was Active. For the same molecule, the IC50 in the data set on L3.6pl [17] was determined as 5.9 µM.
